Bioassay records: PubChem BioAssay, Broad Institute
S100A4 inh HTS – inhibitors of S100A4-myosin IIA peptide binding, primary screen, biochemical, fluorescence polarization, TAMRA-MyoIIA peptide; AID 652163, 2013; Protein S100-A4 (Homo sapiens), P26447; inhibition, % at 10.7 µM; actives 0.14% (n = 360,000);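 active = mean inhibition of at least 70% across replicates, with every replicate also reaching that level; inconclusive = mean inhibition reaches 70% but some replicates fall short; inactive = mean inhibition below 70%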
Target sequence (P26447 whole entry, looked up): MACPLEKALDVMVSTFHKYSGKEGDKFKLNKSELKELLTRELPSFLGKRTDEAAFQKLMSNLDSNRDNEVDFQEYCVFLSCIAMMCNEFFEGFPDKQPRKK
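Material: S100A4 monomer protein | Medium: HEPES pH 7.2 with CaCl2, KCl, NaCl, DTT, Triton | Reagent: Labelled myosin peptide probe, 5 nM | Doses: One dose per compound | Times: 5 min incubation before reading | Benchmarks: Neutral control DMSO, positive control TFP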
SR-BI uptake up – activators of SR-BI mediated DiI-HDL uptake, primary screen, ldlA[mSR-BI] CHO cells, DiI fluorescence | 3 h; 100 = double the neutral-control signal | activation, % at 12.5 µM | actives 0.096% (n = 320,000) | AID 504775, 2011;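 active = mean replicate activation of at least 60% and every replicate at or above 60%; inconclusive = mean or all-replicate condition met, but not both; inactive = mean below 60% and not all replicates reaching 60%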;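 note: 0% = median plate neutral-control signal and 100% = twice that signal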
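system = CHO ldlA[mSR-BI] cells, LDL receptor-null, SR-BI overexpressing | medium = Ham's F12 with 0.5% BSA, HEPES 25 mM, pH 7.4 | probe or stimulus = DiI-HDL 10 µg/mL | compound dosing = single-point compound dose | incubation = compound exposure 3 h, 37 °C | technique = DiI fluorescence, bottom read | read-out = cell-associated DiI fluorescence as measure of HDL uptake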
dFosB activator – activators of delta FosB homodimer, primary screen, biochemical, fluorescence polarization, TAMRA-CDK5 oligo, single point | purified delta FosB; percent of positive-control signal above neutral wells | activation, % at 25 µM | actives 0.99% (n = 340,000) | AID 493131, 2011;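 active = mean activation above about 17%, with every replicate also reaching it, limit read from the data, passing the limit was not always enough; inconclusive = only one of the two conditions met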
Target sequence (P13346 whole entry, looked up): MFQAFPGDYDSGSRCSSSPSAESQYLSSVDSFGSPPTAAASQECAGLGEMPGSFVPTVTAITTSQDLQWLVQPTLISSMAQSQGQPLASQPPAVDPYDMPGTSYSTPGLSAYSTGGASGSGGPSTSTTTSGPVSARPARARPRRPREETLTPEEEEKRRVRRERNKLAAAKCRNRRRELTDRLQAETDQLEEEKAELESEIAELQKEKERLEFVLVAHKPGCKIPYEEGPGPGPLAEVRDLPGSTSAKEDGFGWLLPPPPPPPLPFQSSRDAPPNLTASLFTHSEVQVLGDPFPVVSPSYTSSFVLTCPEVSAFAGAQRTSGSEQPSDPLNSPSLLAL
PvdQ acylase – P. aeruginosa PvdQ acylase inhibitors, primary screen, biochemical, fluorescence, plate reader and imaging, single point | PvdQ acylase [Pseudomonas aeruginosa LESB58] | purified PvdQ acylase | inhibition, % at 10 µM | actives 0.063% (n = 340,000) | AID 488965, 2010; in the data active = inhibition above about 30%, passing the limit was not always enough; inconclusive = no clear call, values can overlap the other calls;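 note: 0% = vehicle neutral wells and 100% = reference inhibitor wells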
RAD54 branch – inhibitors of human RAD54 branch migration, primary screen, biochemical, fluorescence, single point | RAD54 Holliday junction branch migration, FAM/BHQ fluorescence | inhibition, % at 10.4 µM | actives 0.14% (n = 360,000);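 active = mean normalized replicate activity at least 40 and at least half of replicates scoring 40 or more; inconclusive = only one of the two criteria met; inactive = mean below 40 and under half of replicates reaching 40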;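 note: 0% = median of neutral control wells and 100% = median of positive control wells; inhibitors cause a drop in the FAM fluorescence signal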
SR-BI HDL uptake – inhibitors of SR-BI mediated HDL lipid uptake, primary screen, ldlA[mSR-BI] cells, fluorescence, single point | Scavenger receptor class B member 1 (Mus musculus), Q61009 | ldlA[mSR-BI] CHO cells, DiI-HDL uptake fluorescence, 3 h | inhibition, % at 12.5 µM | actives 0.96% (n = 320,000) | AID 488896, 2010;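 active = mean replicate inhibition of at least 70% and a set share of replicates each scoring 70 or more; inconclusive = meets just one of the two criteria; inactive = fails both criteria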;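 note: 0% = median of neutral control wells and 100% = median of positive control wells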
* hit, by the source's call; ? = inconclusive; · = no result given. Most compounds without a hit are left out; they make up all but 1.6% or so of the library.

SMILES	S100A4 inh HTS	SR-BI uptake up	dFosB activator	PvdQ acylase	RAD54 branch	SR-BI HDL uptake
C[C@H](CO)N1C[C@H](C)[C@@H](CN(C)C(=O)c2ccccc2)OCCCC[C@H](C)Oc2ccc(NS(C)(=O)=O)cc2C1=O	3.7	·	·	·	5.8	·
Cc1ccc(-c2csc(N3CCN(c4cc5c(cc4Cl)nc(-c4ccncc4)n5CCN4CCCCC4)CC3)n2)cc1	-2.9	-49.4	22.4*	-14.9	-0.4	49.4
COc1ccccc1/C=N/NC(=O)c1[nH]c(C)c(C(=O)N/N=C/c2ccccc2OC)c1C	·	-82.6	-7.0	11.7	·	82.6*
C=CCn1c(C)cc(-c2csc(NC(=O)CCc3nc4ccccc4c(=O)[nH]3)n2)c1C	-1.9	-19.6	-4.4	-10.2	9.3	19.6
O=C(CCN1C(=O)/C(=C/c2ccccc2Cl)SC1=S)NNC(=O)c1ccccc1O	2.9	12.2	37.2*	-12.1	-5.2	-12.2
COc1ccc(S(=O)(=O)Nc2ccc3c(c2)C(=O)N([C@@H](C)CO)C[C@H](C)[C@@H](CN(C)CC2CC2)O3)cc1	5.1	·	·	·	·	·
O=C(Nc1ccc2oc(-c3ccncc3)nc2c1)c1ccc2c(c1)OCO2	3.9	-31.4	-6.9	-14.2	·	31.4
O=C(Nc1ccc2c(c1)OCO2)N[C@H]1CC[C@H](CCNC(=O)C2CCCCC2)O[C@@H]1CO	-4.3	·	·	·	-3.9	·
COc1cc(/C=C/C(=O)Nc2cccc(S(=O)(=O)N3CCOCC3)c2)ccc1OCC#N	2.8	-77.6	-13.3	2.8	2.6	77.6*
CCC(=O)N[C@@H]1CC[C@H](CCNC(=O)Nc2ccc(C(F)(F)F)cc2)O[C@H]1CO	92.3*	·	·	·	-10.0	·
Cc1cc(C)nc(NC(=NCCc2c[nH]c3ccccc23)NC(=O)c2ccco2)n1	·	-71.0	-8.6	-16.1	·	71.0*
O=C(NN=Cc1cc([N+](=O)[O-])ccc1O)c1cccc2ccccc12	4.1	-134.0	8.6	-16.0	·	134.0*
COc1cccc(-c2nc(NC3CCCC3)c3ccccc3n2)c1O	-0.6	-82.5	-4.1	4.9	4.3	82.5*
Cc1cccc(N2CCN(C(=O)C3CCN(c4ncnc5c4nc4n5CCCCC4)CC3)CC2)c1C	14.4	-73.9	3.4	-11.3	-2.5	73.9*
CCN(CC)CCOC(=O)c1ccc(N/C=C(/C#N)c2nc(-c3ccc(OC)cc3)cs2)cc1	-13.3	17.4	?	3.5	·	-17.4
Cc1ccc(NC2=C(N3CCCCC3)C(=O)c3ccccc3C2=O)cc1	·	-73.4	-7.8	-0.8	·	73.4*
CCCCCCCCCCOC(=O)Cn1c(COc2ccccc2OC)[n+](C)c2ccccc21	1.4	-9.4	25.1*	-3.4	41.8	9.4
CCNC(=O)[C@H]1[C@H](CO)[C@H]2Cn3c(ccc(/C=C/c4ccccc4)c3=O)[C@H]2N1C(C)=O	1.3	·	·	·	7.5	·
CCOc1ccc(NC(=O)/C=C/c2ccc(OC)cc2)c([N+](=O)[O-])c1	·	-24.7	-3.0	-17.4	0.9	24.7
CO[C@H]1CN(C)C(=O)c2cc(NC(C)=O)ccc2OC[C@@H](C)N(C(=O)C2CCCCC2)C[C@@H]1C	-6.1	·	·	·	3.4	·
CCCNC(=O)C[C@H]1CC[C@H]2[C@@H](COC[C@@H](O)CN2Cc2ccc(Cl)c(Cl)c2)O1	0.0	·	·	·	-2.3	·
COCCNc1nc(SCC(=O)N2CCN(c3ccccc3OC)CC2)nc2ccccc12	·	-72.4	-7.3	-13.0	-5.6	72.4*
O=C1NC(=S)S/C1=C/c1ccc(N2CCOCC2)o1	·	31.7	49.1*	-0.8	-7.0	-31.7
Nc1nc(NCc2ccccc2)nc(NCc2ccccc2)c1[N+](=O)[O-]	·	1.1	6.4	6.0	-3.6	-1.1
C/C(=N\Nc1nc(C)c(C)s1)c1ccc([N+](=O)[O-])cc1	-11.9	-81.0	-3.4	2.6	·	81.0*
SMILES	S100A4 inh HTS	SR-BI uptake up	dFosB activator	PvdQ acylase	RAD54 branch	SR-BI HDL uptake
CCc1nnc(NC(=O)CSc2ncnc3c2oc2ccccc23)s1	-2.9	5.0	1.2	1.3	6.0	-5.0
Oc1ccc(Cl)cc1Nc1nc(NCC2CCCO2)c2ccccc2n1 (centres undefined)	2.8	-14.4	44.1*	-10.3	0.2	14.4
CNc1nc(Nc2ccc(C)c(Cl)c2)c2cnn(C)c2n1	-1.2	-39.8	-6.2	2.1	-6.0	39.8
COc1cc(OC)c(OC)cc1CNc1cc(C)ccc1OC	0.2	-72.2	-7.1	-20.8	1.3	72.2*
CCOc1ccccc1/C=N/NC(=O)c1cccc(S(=O)(=O)N2CCOCC2)c1	4.3	-82.1	-4.9	-10.1	3.3	82.1*
COc1ccc2c3c(n(C)c2c1)[C@@H](CO)N(C(=O)Cc1ccccn1)CC31CN(CC2CCOCC2)C1	10.6	·	·	·	·	·
C[C@@H]1CCCCO[C@H](CN(C)C(=O)Nc2ccc(F)cc2)[C@H](C)CN([C@H](C)CO)C(=O)c2cc(NS(=O)(=O)c3cccs3)ccc2O1	9.6	·	·	·	11.5	·
CC(=O)c1c(C)[nH]c(C(=O)Nc2cc(C)cc(C)c2)c1C	·	-82.6	2.2	-4.3	·	82.6*
CCN(CC)CCOC(=O)c1ccc(N/C=C(/C#N)c2nc(-c3cc4ccccc4oc3=O)cs2)cc1	-5.7	28.6	39.0*	-11.8	-6.6	-28.6
Cc1nnc(NC(=O)CSc2nc(N)c(NC(=O)c3cccs3)c(=O)[nH]2)s1	-0.8	22.1	9.5	-18.8	1.7	-22.1
COc1ccc(S(=O)(=O)N2CCOCC2)cc1N=Nc1sc(N)nc1-c1ccccc1	8.3	-81.0	-12.8	26.5	·	81.0*
O=C(N/N=C/c1cc([N+](=O)[O-])ccc1O)C12CC3CC(CC(C3)C1)C2	-1.7	-135.7	-5.1	-0.6	·	135.7*
C[C@@H](NCCCn1cnc2c(OCc3ccccc3)ncnc21)c1cccc2ccccc12	-2.5	-3.9	-18.1	-1.8	4.6	3.9
COC(=O)C[C@H]1CC[C@@H]2[C@H](COc3ccc(NC(=O)Nc4ccc(C)cc4)cc3C(=O)N2C)O1	-4.0	·	·	·	3.3	·
COc1ccccc1CNC(=O)c1cc2ccccc2o1	-2.0	·	-3.9	3.0	4.5	·
CC(=O)c1sc(NC(=O)C2CCN(c3ncnc4sc(C)c(C)c34)CC2)nc1-c1ccccc1	13.5	-9.6	-0.1	-4.7	-4.8	9.6
Oc1ccc(C[C@@H](CN2CCCC2CN2C(=S)NC[C@@H]2Cc2ccccc2)N2C[C@H](Cc3ccccc3)N(CC3CCCCC3)C2=S)cc1 (some centres undefined)	-10.1	·	·	·	·	·
COC(=O)c1cc(NC(=O)c2cccnc2)cc(C(=O)OC)c1	2.2	-13.7	-12.2	-6.7	-2.2	13.7
